In ChEMBL document CHEMBL4732106, “Paracetamol analogues conjugated by FAAH induce TRPV1-mediated antinociception without causing acute liver toxicity” (Eur J Med Chem, 2021):

Legend:
[1] = biological target: T1, Transient receptor potential cation channel subfamily V member 1 (Rattus norvegicus, UniProt O35433); test: Agonist activity at TRPV1 in rat isolated mesenteric arteries assessed as vasorelaxation of phenylephrine-induced contraction in presence of TRPV1 antagonist capsazepine; assay type: tissue-based, Artery
T1 sequence (O35433 whole entry): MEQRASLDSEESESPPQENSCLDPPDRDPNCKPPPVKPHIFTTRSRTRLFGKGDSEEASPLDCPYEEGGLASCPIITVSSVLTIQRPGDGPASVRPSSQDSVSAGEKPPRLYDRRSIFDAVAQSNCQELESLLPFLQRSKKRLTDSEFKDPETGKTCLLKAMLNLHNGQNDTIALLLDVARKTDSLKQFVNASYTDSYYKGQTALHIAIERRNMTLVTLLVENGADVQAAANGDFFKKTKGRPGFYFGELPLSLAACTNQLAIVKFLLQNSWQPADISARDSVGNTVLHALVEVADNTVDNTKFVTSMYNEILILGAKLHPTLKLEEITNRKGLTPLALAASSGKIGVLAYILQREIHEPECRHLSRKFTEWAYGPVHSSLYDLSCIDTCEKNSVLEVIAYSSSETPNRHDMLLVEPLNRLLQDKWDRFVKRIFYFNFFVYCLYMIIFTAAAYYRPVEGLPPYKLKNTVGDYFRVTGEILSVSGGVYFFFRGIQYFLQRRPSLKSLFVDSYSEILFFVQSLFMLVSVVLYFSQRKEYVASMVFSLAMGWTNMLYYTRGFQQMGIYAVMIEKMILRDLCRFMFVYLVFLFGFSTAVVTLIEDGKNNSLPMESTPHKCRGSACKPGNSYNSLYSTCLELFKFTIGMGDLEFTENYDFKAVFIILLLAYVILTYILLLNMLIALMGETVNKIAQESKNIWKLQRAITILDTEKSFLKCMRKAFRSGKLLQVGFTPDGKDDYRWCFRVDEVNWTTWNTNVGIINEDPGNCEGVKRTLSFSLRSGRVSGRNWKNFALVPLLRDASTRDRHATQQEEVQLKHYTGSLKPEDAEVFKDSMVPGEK
How it was run: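 Segments from male Wistar rats (200–250 g) were bathed in pH 7.4 physiological salt solution at 37 °C, gassed 95% O₂/5% CO₂, with indomethacin 10 μM and Nω-nitro-L-arginine 100 μM present. After phenylephrine precontraction, conjugate concentration–relaxation curves were run in the presence of capsazepine 3 μM. pEC₅₀ is the negative log molar concentration giving half-maximal relaxation; mean ± SEM, n = animals.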

[2] = biological target: T1, Transient receptor potential cation channel subfamily V member 1; test: Agonist activity at TRPV1 in rat isolated mesenteric arteries assessed as vasorelaxation of phenylephrine-induced contraction; assay type: tissue-based, Artery
How it was run: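 Indomethacin 10 μM and Nω-nitro-L-arginine 100 μM were present throughout. Segments were precontracted with phenylephrine and exposed to conjugate concentrations. pEC₅₀ taken at half-maximal relaxation; mean ± SEM, n = animals.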

[3] = Prodrug conversion in FAAH-/- mouse brain assessed as N-arachidonoyl conjugate level per g protein at 100 mg/kg, ip measured after 20 mins by LC-MS/MS analysis; assay type: ADME, organism-based; set-up: unit: pmol/g protein; settings: in vivo
How it was run: (§1)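 FAAH+/+ and FAAH-/- mice (both sexes) received the primary amine i.p. in saline (sometimes with 5% DMSO). Brains were collected 20 min later, frozen, and homogenized in Tris/EDTA/ascorbate with 10 μM MAFP. N-arachidonoyl conjugates were quantified by positive-ion LC-MS/MS and normalized to protein.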

[4] = Prodrug conversion in FAAH+/+ mouse brain assessed as N-arachidonoyl conjugate level per g protein at 100 mg/kg, ip measured after 20 mins by LC-MS/MS analysis; assay type: ADME, organism-based; set-up: unit: pmol/g protein; settings: in vivo; how it was run: as §1
[5] = biological target: T2, Fatty-acid amide hydrolase 1 (Mus musculus, UniProt O08914); test: Substrate activity at FAAH in FAAH+/+ mouse brain assessed as N-arachidonoyl conjugate level per g protein at 0.1 mM measured after 20 mins by LC-MS/MS analysis; assay type: ADME, tissue-based; settings: 100 µM
T2 sequence (O08914 whole entry): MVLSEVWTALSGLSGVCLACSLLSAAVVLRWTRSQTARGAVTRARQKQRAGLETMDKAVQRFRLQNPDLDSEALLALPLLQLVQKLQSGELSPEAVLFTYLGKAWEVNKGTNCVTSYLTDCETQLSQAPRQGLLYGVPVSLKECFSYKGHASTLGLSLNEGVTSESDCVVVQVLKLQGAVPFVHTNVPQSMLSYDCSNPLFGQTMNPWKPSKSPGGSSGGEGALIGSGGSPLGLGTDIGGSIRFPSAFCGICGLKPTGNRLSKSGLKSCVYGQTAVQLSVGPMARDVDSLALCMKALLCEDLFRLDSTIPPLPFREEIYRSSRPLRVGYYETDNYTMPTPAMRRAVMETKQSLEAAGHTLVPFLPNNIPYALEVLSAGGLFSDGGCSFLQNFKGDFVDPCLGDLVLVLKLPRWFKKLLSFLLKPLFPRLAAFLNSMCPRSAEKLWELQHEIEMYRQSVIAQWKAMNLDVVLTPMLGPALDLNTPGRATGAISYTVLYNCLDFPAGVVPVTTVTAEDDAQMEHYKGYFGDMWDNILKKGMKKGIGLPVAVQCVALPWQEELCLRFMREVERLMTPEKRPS
How it was run: (§2)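 Brains from FAAH+/+ or FAAH-/- mice were homogenized in ice-cold 10 mM Tris with 1 mM EDTA and 0.3 mM ascorbic acid. Aliquots were incubated with 0.1 mM primary amine for 20 min at 37 °C with stirring. Reactions were stopped with cold acetone containing AM404-d4 internal standard, and conjugates were measured by LC-MS/MS. n = 5–7.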

[6] = Prodrug conversion in FAAH-/- mouse brain assessed as N-arachidonoyl conjugate level per g protein at 0.1 mM measured after 20 mins by LC-MS/MS analysis; assay type: ADME, tissue-based; settings: in vitro, 100 µM; how it was run: as §2

| Drug metabolism [3] | Drug metabolism [4] | Drug metabolism [5] | Drug metabolism [6] | SMILES | EC50 [1] | EC50 [2] |
| --- | --- | --- | --- | --- | --- | --- |
|  |  |  |  | CCCCC/C=C\C/C=C\C/C=C\C/C=C\CCCC(=O)Nc1ccc(OC)c(O)c1 | 63.1 nM | 3.16 nM |
| 190 pmol | 82 pmol | 0.54 nmol/g | 0.005 nmol/g | COc1cc(N)ccc1O |  |  |
|  |  |  |  | CCCCC/C=C\C/C=C\C/C=C\C/C=C\CCCC(=O)NCc1ccc(O)c(OC)c1 |  | 0.501 nM |
| 58 pmol | 58 pmol | 2.5 nmol/g | 0.04 nmol/g | NCc1ccc2[nH]ncc2c1 |  |  |
|  |  |  |  | CCCCC/C=C\C/C=C\C/C=C\C/C=C\CCCC(=O)Nc1ccc2[nH]ncc2c1 | 398 nM | 12.6 nM |
|  |  |  |  | CCCCC/C=C\C/C=C\C/C=C\C/C=C\CCCC(=O)Nc1ccc(O)cc1 |  | 50.1 nM |
